Laboratory results from ChEMBL document CHEMBL4689842, “EUbOPEN Chemogenomics Library wave 1” (2021).

System: Fibroblast
Test: Multiplex assay against human fibroblast
Assay type: toxicity, cell-based
Procedure, shortened: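 Phenotypes for tubulin, mitochondrial mass and membrane permeability are expressed as per cents of healthy-nucleus cells. Cells were stained live at seeding with Hoechst33342, BioTracker Green Microtubule Cytoskeleton Dye, MitoTracker Red and Annexin V Alexa Fluor 680, then imaged after compound addition on a CQ1 microscope at 37°C and 5% CO2. Machine-learning gating in CellPathfinder separated Hoechst high-intensity objects from normal cells, divided normal cells by nuclear state (healthy, pyknosed, fragmented) and divided pyknosed cells into mitotic or apoptotic.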

[1] = 12 h, 1 µM, compound concentration 1 uM, replicate 1
[2] = 12 h, 1 µM, compound concentration 1 uM, replicate 2
[3] = 12 h, 10 µM, compound concentration 10 uM, replicate 1
[4] = 12 h, 10 µM, compound concentration 10 uM, replicate 2
[5] = 24 h, 1 µM, compound concentration 1 uM, replicate 1
[6] = 24 h, 1 µM, compound concentration 1 uM, replicate 2
[7] = 24 h, 10 µM, compound concentration 10 uM, replicate 1
[8] = 24 h, 10 µM, compound concentration 10 uM, replicate 2
[9] = 48 h, 1 µM, compound concentration 1 uM, replicate 1
[10] = 48 h, 1 µM, compound concentration 1 uM, replicate 2
[11] = 48 h, 10 µM, compound concentration 10 uM, replicate 1
[12] = 48 h, 10 µM, compound concentration 10 uM, replicate 2

## COc1cccc([C@@H](C)NCCCc2ccccc2Cl)c1.Cl [TECALCET HYDROCHLORIDE]
[1]
  Population Apoptotic (%): 55%
  Population Fragmented Nuclei (%): 20%
  Population Healthy Nuclei (%): 53%
  Population Hoechst High Intensity Objects (%): 9%
  Population Membrane Permeable-Phenotype (%): 22%
  Population Mitochondria Different-Phenotype (%): 4%
  Population Mitotic Cells (%): 44%
  Population Normal (%): 90%
  Population Pyknosed Nuclei (%): 25%
  Population Tubulin-Different-Phenotype (%): 53%
  Total Cell Count: 222
[2]
  Population Apoptotic (%): 16%
  Population Fragmented Nuclei (%): 10%
  Population Healthy Nuclei (%): 81%
  Population Hoechst High Intensity Objects (%): 10%
  Population Membrane Permeable-Phenotype (%): 6%
  Population Mitochondria Different-Phenotype (%): 20%
  Population Mitotic Cells (%): 83%
  Population Normal (%): 89%
  Population Pyknosed Nuclei (%): 8%
  Population Tubulin-Different-Phenotype (%): 18%
  Total Cell Count: 70
[3]
  Population Apoptotic (%): 62%
  Population Fragmented Nuclei (%): 26%
  Population Healthy Nuclei (%): 43%
  Population Hoechst High Intensity Objects (%): 12%
  Population Membrane Permeable-Phenotype (%): 11%
  Population Mitochondria Different-Phenotype (%): 17%
  Population Mitotic Cells (%): 37%
  Population Normal (%): 87%
  Population Pyknosed Nuclei (%): 29%
  Population Tubulin-Different-Phenotype (%): 71%
  Total Cell Count: 183
[4]
  Population Apoptotic (%): 41%
  Population Fragmented Nuclei (%): 7%
  Population Healthy Nuclei (%): 75%
  Population Hoechst High Intensity Objects (%): 5%
  Population Membrane Permeable-Phenotype (%): 18%
  Population Mitochondria Different-Phenotype (%): 90%
  Population Mitotic Cells (%): 58%
  Population Normal (%): 94%
  Population Pyknosed Nuclei (%): 17%
  Population Tubulin-Different-Phenotype (%): 96%
  Total Cell Count: 83
[5]
  Population Apoptotic (%): 56%
  Population Fragmented Nuclei (%): 28%
  Population Healthy Nuclei (%): 50%
  Population Hoechst High Intensity Objects (%): 10%
  Population Membrane Permeable-Phenotype (%): 26%
  Population Mitochondria Different-Phenotype (%): 4%
  Population Mitotic Cells (%): 43%
  Population Normal (%): 89%
  Population Pyknosed Nuclei (%): 21%
  Population Tubulin-Different-Phenotype (%): 62%
  Total Cell Count: 217
[6]
  Population Apoptotic (%): 77%
  Population Fragmented Nuclei (%): 8%
  Population Healthy Nuclei (%): 80%
  Population Hoechst High Intensity Objects (%): 8%
  Population Membrane Permeable-Phenotype (%): 6%
  Population Mitochondria Different-Phenotype (%): 6%
  Population Mitotic Cells (%): 22%
  Population Normal (%): 91%
  Population Pyknosed Nuclei (%): 10%
  Population Tubulin-Different-Phenotype (%): 12%
  Total Cell Count: 95
[7]
  Population Apoptotic (%): 61%
  Population Fragmented Nuclei (%): 25%
  Population Healthy Nuclei (%): 53%
  Population Hoechst High Intensity Objects (%): 17%
  Population Membrane Permeable-Phenotype (%): 13%
  Population Mitochondria Different-Phenotype (%): 31%
  Population Mitotic Cells (%): 38%
  Population Normal (%): 82%
  Population Pyknosed Nuclei (%): 21%
  Population Tubulin-Different-Phenotype (%): 75%
  Total Cell Count: 178
[8]
  Population Apoptotic (%): 35%
  Population Fragmented Nuclei (%): 8%
  Population Healthy Nuclei (%): 70%
  Population Hoechst High Intensity Objects (%): 8%
  Population Membrane Permeable-Phenotype (%): 24%
  Population Mitochondria Different-Phenotype (%): 91%
  Population Mitotic Cells (%): 64%
  Population Normal (%): 91%
  Population Pyknosed Nuclei (%): 20%
  Population Tubulin-Different-Phenotype (%): 92%
  Total Cell Count: 97
[9]
  Population Apoptotic (%): 54%
  Population Fragmented Nuclei (%): 28%
  Population Healthy Nuclei (%): 60%
  Population Hoechst High Intensity Objects (%): 10%
  Population Membrane Permeable-Phenotype (%): 19%
  Population Mitochondria Different-Phenotype (%): 3%
  Population Mitotic Cells (%): 45%
  Population Normal (%): 89%
  Population Pyknosed Nuclei (%): 10%
  Population Tubulin-Different-Phenotype (%): 42%
  Total Cell Count: 229
[10]
  Population Apoptotic (%): 0%
  Population Healthy Nuclei (%): 70%
  Population Hoechst High Intensity Objects (%): 13%
  Population Membrane Permeable-Phenotype (%): 13%
  Population Mitochondria Different-Phenotype (%): 4%
  Population Mitotic Cells (%): 100%
  Population Normal (%): 87%
  Population Pyknosed Nuclei (%): 1%
  Population Tubulin-Different-Phenotype (%): 40%
  Total Cell Count: 100
[11]
  Population Apoptotic (%): 76%
  Population Fragmented Nuclei (%): 46%
  Population Healthy Nuclei (%): 45%
  Population Hoechst High Intensity Objects (%): 21%
  Population Membrane Permeable-Phenotype (%): 6%
  Population Mitochondria Different-Phenotype (%): 16%
  Population Mitotic Cells (%): 23%
  Population Normal (%): 78%
  Population Pyknosed Nuclei (%): 8%
  Population Tubulin-Different-Phenotype (%): 60%
  Total Cell Count: 207
[12]
  Population Apoptotic (%): 0%
  Population Fragmented Nuclei (%): 56%
  Population Healthy Nuclei (%): 43%
  Population Hoechst High Intensity Objects (%): 15%
  Population Membrane Permeable-Phenotype (%): 0%
  Population Mitochondria Different-Phenotype (%): 12%
  Population Mitotic Cells (%): 100%
  Population Normal (%): 84%
  Population Pyknosed Nuclei (%): 0%
  Population Tubulin-Different-Phenotype (%): 76%
  Total Cell Count: 138
